Source: ChEMBL document CHEMBL4513216, “Probing the Open Global Health Chemical Diversity Library for Multistage-Active Starting Points for Next-Generation Antimalarials” (ACS Infect Dis, 2020)

Assay: Toxicity liver stage against HepG2, at 10uM
Type: cell-based
Set-up: test concentration 10 uM, cell line HepG2-A16-CD81EGFP
Settings: human, HepG2-A16-CD81EGFP cells; read-out: INHIBITION
Outline: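 Uninfected HepG2-A16-CD81EGFP cells, 3 × 10^3 per well, 1536-well, plated on prespotted compound at 10 μM final, parasite-free screening media added to match infected plates; puromycin 10 μM positive, DMSO 0.5% negative; run in parallel with 48 h PbLuc assay at 37 °C, 5% CO2; viability by CellTiter-Glo luminescence, normalized to controls.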

| SMILES | cytotoxicity at 10 µM |
| --- | --- |
| c1cncc(O[C@H]2COCCN(Cc3c[nH]c4ccccc34)C2)c1 | 0.208% |
| O=C(O)CCCC(=O)N1CCC(c2noc3cc(F)ccc23)CC1 | -4.66% |
| CC(C)NC(=O)N(Cc1cc(O)nc2ccccc12)C(C)C | 0.266% |
| O=C(NCCc1cccc(F)c1)C1(n2cnnn2)CCCCC1 | 1.04% |
| C[C@H]1C[C@H]2CN(C(=O)C3=CCCC3)CC[C@H]2O1 | 3.76% |
| Cn1nccc1-c1nc2c(cc1C(=O)O)CCN(CC1CC1)CC2 | -119% |
| O=C(NCC1CC1)[C@@H]1C[C@@H]2CCN(Cc3ccoc3)C[C@@H]2O1 | -2.65% |
| CCN1C[C@@H]2CN(C(=O)c3ccsc3)C[C@@H]2C1=O | -6.57% |
| O=C(O)c1ccc2[nH]cc(CN3CCOCC3)c2c1 | -9.48% |
| Cc1ccc(-c2csc(N)c2C#N)cc1 | -1.61% |
| COc1nn(C)c2c1CCCN(C(=O)c1ccccc1)C2 | -9.76% |
| C[C@H]1C[C@H]2CN(C(=O)c3ccncn3)CC[C@H]2O1 | -20.9% |
| COc1ccc2c(c1)C1(CCN(Cc3ccncc3)CC1)N(C)CC2 | -14.2% |
| Cc1nc(NCc2ccc(F)cc2)cc(C(=O)N2CCOCC2)n1 | -9.14% |
| CCCNC(=O)c1cnc(N(C)C)nc1COC | 3.17% |
| Cc1ccccc1C(=O)N1CCOC(c2ncc(CN(C)C)[nH]2)C1 (stereo not given) | 0.53% |
| Oc1cc(-c2ccsc2)nc(C2CCN(Cc3cccnc3)CC2)n1 | 2.95% |
| CC(=O)NC(Cc1c[nH]c2cc(F)ccc12)C(=O)Nc1nncs1 (stereo not given) | 1.22% |
| CCOC(=O)NCC(=O)Nc1nc2ccccc2n1C(C)(C)C | -4.62% |
| CN(C)S(=O)(=O)N(C)C(c1cccnc1)c1ccc(F)c(F)c1 (stereo not given) | -3.53% |
| CC(NC(=O)c1ccoc1)C(=O)N(C)Cc1ccc(O)cc1 (stereo not given) | -3.59% |
| CN(CCSc1nncn1C(C)(C)C)c1ccccc1 | 24% |
| Cc1noc(CN(Cc2ccc3c(c2)OCCO3)Cc2ccco2)n1 | -10.8% |
| Cn1ccc(C(=O)Nc2cccc(-c3ccc4c(c3)CCO4)n2)cc1=O | -1.26% |
| O=C(NCCc1cccnc1)NCCc1cccs1 | -1.51% |
| CCNC(=O)c1ccc(NC2CCOC3(CCCCC3)C2)nn1 (stereo not given) | -3% |
| O=C(NC1CC1)c1ccc(SCc2cscn2)cc1 | 1.26% |
| CC(CNS(N)(=O)=O)Oc1ccc(Cl)cc1 (stereo not given) | -5.37% |

| SMILES | cytotoxicity at 10 µM |
| --- | --- |
| Cc1cc(OCCC(=O)Nc2cccc(F)c2)nnc1C | -2.32% |
| CCc1ccc(NC(C(N)=O)c2ccc(F)cc2)cc1 (stereo not given) | 2.27% |
| O=C(CNC(=O)c1ccccc1Cl)Nc1nccs1 | -3.09% |
| CCn1ccnc1S(=O)(=O)Cc1c(C)cc(C)c(C(C)=O)c1C | 8.5% |
| CN(C)C(=O)c1cccc(CCNS(C)(=O)=O)c1 | -6.46% |
| COc1c(CNCc2cccnc2OC(C)C)c(C(C)C)nn1C | 11.1% |
| O=C(NC1CCCCC1)NC1CCCc2c1cnn2CCO (stereo not given) | 8.39% |
| CC(C)CCNC(=O)c1cccnc1Oc1cccnc1 | -0.379% |
| COc1ccnc(N2CCN(C(=O)c3cnc(C4CC4)s3)CC2)n1 | -5.35% |
| Cc1noc(CN(CCc2ccco2)Cc2cccc(C#N)c2)n1 | 3.04% |
| CC(C)(C)OC(=O)N1CCC(C(=O)NCc2ccccc2)C1 (stereo not given) | 17.7% |
| CCN1CC(C(=O)NC(C)(C)C(=O)OC)CC1=O (stereo not given) | -143% |
| CC(C)C(=O)N1CCC(NC2CCSCC2)C1 (stereo not given) | -3.54% |
| CC(C)(C)NC(=O)Cn1cc(C(N)=O)c(-c2ccccc2)n1 | -12.8% |
| CCN(CC)Cc1ccccc1NC(=O)N(C)Cc1ccccc1O | -1.57% |
| NC(=O)C(Nc1cccc(CO)c1)c1ccc(Br)cc1 (stereo not given) | 9.17% |
| CC1CCN(c2ccc(CNC(=O)NCCn3ccnc3)cn2)CC1 | -9.48% |
| N#CCc1ccc(OCC(=O)NS(=O)(=O)c2ccc(Br)s2)cc1 | -5.46% |
| COC(=O)NC1(C(=O)Nc2ccc(-c3cc[nH]n3)cc2)CCCC1 | -11.2% |
| Cc1cc(NS(=O)(=O)CC2CCCCO2)ccc1F (stereo not given) | -11.7% |
| Cc1cc(CNC(=O)N2CCOC(c3ccccc3Cl)C2)no1 (stereo not given) | 0.658% |
| CC(C)Cn1ccnc1CNC(=O)N1CCCC1CN1CCOCC1 (stereo not given) | -6.29% |
| Cc1cc(C2CCCN2S(=O)(=O)c2cnn(C)c2)on1 (stereo not given) | -5.22% |
| CCc1nc(C2CCCN2c2ncc(C(F)(F)F)cc2Cl)no1 (stereo not given) | 5.64% |
| COC(=O)CNC(=O)C1(NC(=O)c2ccc3[nH]ncc3c2)CCCC1 | -2.23% |
| CC(C)(C(=O)NCc1n[nH]c(=O)[nH]1)c1ccc(F)cc1 | 7.52% |
| CC(O)CN1CCN(C(=O)c2cn(-c3ccccc3Cl)nn2)CC1 (stereo not given) | 0.361% |
